# Experimental data as given in ChEMBL document CHEMBL1122387, “Synthesis and biological evaluation of sparsomycin analogues” (1983).
# Tests used:
# Osteoclast-like = test: Percent inhibition of [75Se]- selenomethionine incorporation in the protein synthesis assay in bone marrow cell lines at a concentration of 10 E-4; assay type: functional, Mus musculus
# Outline: (§1)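 Protein synthesis in 6×10^5 cells per well (3×10^6 cells/mL), from CD-1 mouse femoral marrow or ip-passaged DBA/2 P388 cells. Medium is Spinner's (10% heat-inactivated FCS for P388). 0.2 μCi L-[75Se]selenomethionine is added with compound, 2 h at 37 °C, 5% CO2, rocked. Cells are harvested and gamma-counted. % inhibition versus control cpm (ethanol controls where used), six replicate wells; puromycin or sparsomycin serves as control.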
# P388 [1] = test: Percent inhibition of [75Se]- selenomethionine incorporation in the protein synthesis assay in P388 cell lines at a concentration of 10 E-4 M; assay type: functional; settings: Mus musculus; outline: as §1
# P815 [2] = test: Percent inhibition of [75Se]- selenomethionine incorporation in the protein synthesis assay in P815 cell lines at a concentration of 10 E-4 M; assay type: functional; settings: Mus musculus
# Outline: (§2)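 P815 mastocytoma cells are cultured in complete DMEM and plated at 6×10^5 cells per well in CDMEM. 0.2 μCi L-[75Se]selenomethionine is added with compound, 2 h at 37 °C, 5% CO2, on a rocker. Cells are harvested and gamma-counted. % inhibition is taken versus control cpm (ethanol controls where used), four replicate wells.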
# P388 [3] = test: Percent inhibition of [123I]UdR incorporation in the DNA synthesis assay in P388 cell lines at a concentration of 10 E-3 M; assay type: functional; settings: Mus musculus, in the assay text read “[125I]UdR” for “[123I]UdR”
# Outline: (§3)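 DNA synthesis over 2 h at 37 °C, 5% CO2, on a rocker. Wells hold 6×10^5 cells (3×10^6 cells/mL): femoral marrow from male CD-1 mice, or P388 ascites cells kept by ip passage in DBA/2 mice. Medium is αMEM. Label is 0.1 μCi 125IUdR in 2×10^-5 M FUdR. Cells are harvested and gamma-counted. % inhibition versus control cpm, six replicate wells; ara-C serves as control.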
# [4] = Percent inhibition of [123I]UdR incorporation in the DNA synthesis assay in bone marrow cells at a concentration of 10 e-3 M; assay type: functional; settings: Mus musculus, Bone element; in the assay text read “[125I]UdR” for “[123I]UdR”; outline: as §3
# P815 [5] = test: Percent inhibition of [75Se]- selenomethionine incorporation in the protein synthesis assay in P815 cell lines at a concentration of 10 E-3 M; assay type: functional; settings: Mus musculus; outline: as §2
# P388 [6] = test: Percent inhibition of [75Se]- selenomethionine incorporation in the protein synthesis assay in P388 cell lines at a concentration of 10 E-3 M; assay type: functional; settings: Mus musculus; outline: as §1
# [7] = Percent inhibition of [75Se]- selenomethionine incorporation in the protein synthesis assay in bone marrow cell lines at a concentration of 10 E-3; assay type: functional, Mus musculus; outline: as §1
smiles,measurement,setting,value
COc1ccc(CC(CO)NC(=O)/C=C/c2c(C)nc(O)nc2O)cc1 (stereo unspecified),Inhibition,Osteoclast-like,0%
same,inhibition at 100 µM,P388 [1],0%
same,inhibition at 100 µM,P815 [2],0%
Cc1nc(O)nc(O)c1/C=C/C(=O)NCCc1ccc(Br)cc1,inhibition at 1000 µM,P388 [3],17%
same,inhibition at 1000 µM,[4],0%
same,inhibition at 1000 µM,P815 [5],89%
same,inhibition at 1000 µM,P388 [6],27%
same,Inhibition,[7],42%
Cc1ccc(CCNC(=O)/C=C/c2c(C)nc(O)nc2O)cc1,inhibition at 1000 µM,P388 [3],0%
same,inhibition at 1000 µM,[4],0%
same,inhibition at 1000 µM,P815 [5],11%
same,inhibition at 1000 µM,P388 [6],0%
same,Inhibition,[7],35%
Cc1nc(O)nc(O)c1/C=C/C(=O)NC(CO)Cc1ccccc1 (stereo unspecified),inhibition at 1000 µM,P388 [3],5%
same,inhibition at 1000 µM,[4],0%
same,inhibition at 1000 µM,P815 [5],52%
same,inhibition at 1000 µM,P388 [6],6%
same,Inhibition,[7],34%
Cc1nc(O)nc(O)c1/C=C/C(=O)NC(CO)Cc1ccc(Br)cc1 (stereo unspecified),inhibition at 1000 µM,P388 [3],34%
same,inhibition at 1000 µM,[4],15%
same,inhibition at 1000 µM,P815 [5],94%
same,inhibition at 1000 µM,P388 [6],44%
same,Inhibition,[7],64%
Cc1nc(O)nc(O)c1/C=C/C(=O)NCCC(=O)NCc1ccc(Br)cc1,inhibition at 1000 µM,P815 [5],69%
same,inhibition at 1000 µM,P388 [6],23%
same,Inhibition,[7],29%
Cc1nc(O)nc(O)c1/C=C/C(=O)NCCc1ccccc1,inhibition at 1000 µM,P388 [3],9%
same,inhibition at 1000 µM,[4],0%
same,inhibition at 1000 µM,P815 [5],2%
same,inhibition at 1000 µM,P388 [6],1%
same,Inhibition,[7],34%
COc1ccc(CCNC(=O)/C=C/c2c(C)nc(O)nc2O)cc1,inhibition at 1000 µM,P388 [3],2%
same,inhibition at 1000 µM,[4],0%
same,inhibition at 1000 µM,P815 [5],0%
same,inhibition at 1000 µM,P388 [6],0%
same,Inhibition,[7],44%
COc1ccc(CNC(=O)CCNC(=O)/C=C/c2c(C)nc(O)nc2O)cc1,inhibition at 1000 µM,P815 [5],0%
same,inhibition at 1000 µM,P388 [6],1%
same,Inhibition,[7],11%
Cc1ccc(CC(CO)NC(=O)/C=C/c2c(C)nc(O)nc2O)cc1 (stereo unspecified),inhibition at 1000 µM,P388 [3],0%
same,inhibition at 1000 µM,[4],0%
same,inhibition at 1000 µM,P815 [5],65%
same,inhibition at 1000 µM,P388 [6],4%
same,Inhibition,[7],40%
Nc1ccn([C@@H]2O[C@H](CO)[C@@H](O)[C@@H]2O)c(=O)n1 [CYTARABINE],inhibition at 1000 µM,P388 [3],99%
same,inhibition at 1000 µM,[4],99%
COc1ccc(C[C@H](N)C(=O)N[C@H]2[C@@H](O)[C@H](n3cnc4c(N(C)C)ncnc43)O[C@@H]2CO)cc1 [PUROMYCIN],inhibition at 1000 µM,P815 [5],98%
same,inhibition at 1000 µM,P388 [6],64%
same,Inhibition,[7],61%
CSC[S@@+]([O-])CC(CO)NC(=O)/C=C/c1c(C)[nH]c(=O)[nH]c1=O (stereo partly specified) [SPARSOMYCIN],inhibition at 1000 µM,P388 [6],48%
same,Inhibition,[7],29%
